In ChEMBL document CHEMBL3414451, “Discovery of a series of efficient, centrally efficacious BACE1 inhibitors through structure-based drug design” (J Med Chem, 2015):

How the values were obtained:
[1] = Ratio of free drug level in brain to plasma in CD1 mouse at 10 mg/kg, sc; format: ADME, organism-based; design: dose 10 mg/kg, route subcutaneous; conditions: brain and plasma
In short: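 Male CD-1 mice, 10 mg/kg sc in 5% DMSO/95% (0.5% methylcellulose). Plasma, brain and CSF were collected at 1, 4 and 7 h and analyzed by LC-MS/MS. Free fractions came from equilibrium dialysis.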

[2] = Ratio of drug level in brain to plasma in CD1 mouse at 10 mg/kg, sc after 60 mins; format: ADME, organism-based; design: dose 10 mg/kg, route subcutaneous; conditions: brain and plasma, read-out: BPR
In short: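 Plasma and brain exposures were measured in mice 60 min after 10 mg/kg subcutaneous dosing.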

[3] = Ratio of free drug level in brain to plasma in dog; format: ADME, Canis lupus familiaris; conditions: brain and plasma

| Kp uu [1] | Kp at 1 h [2] | Kp uu [3] | Compound |
| --- | --- | --- | --- |
| 1.2 | 3.51 | – | NC1=N[C@@]2(c3ccc(F)cc3F)CO[C@@H](C(F)F)C[C@H]2CS1 |
| 1.42 | 9.2 | 0.78 | NC1=N[C@@]2(c3ccc(F)cc3F)CO[C@@H](CF)C[C@H]2CS1 |
| 0.92 | 3.9 | – | C[C@H]1C[C@H]2CSC(N)=N[C@@]2(c2ccc(F)cc2F)CO1 |
